# Bioassay records from PubChem BioAssay.
# Only some compounds are listed: those with a hit (about 2.6% of all), similar ones and a draw of the others.
# miR-122 sensor: miR-122 Renilla sensor signal increase in Huh7, primary screen, miR-122 inhibitor project, cell-based, single point, plate reader; Huh7 miR-122 Renilla luciferase sensor, 48 h; neutral wells = 0, positive control = 100; activation (reporter increase), % at 12.5 µM; actives 0.3% (n = 340,000); AID 602342, 2012;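 active means mean replicate activation score at least 90 and every replicate individually at or above 90; inconclusive means only one of the two criteria met; inactive means neither criterion met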;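 further: higher luciferase means less miR-122 activity so hits act as miR-122 inhibitors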
# DENV2 CPE rescue: inhibitors of DENV2 cytopathic effect, primary screen, cell-based, plate reader, single concentration; AID 651640, 2012; CPE inhibition, % at 9.99 µM; actives 1.7% (n = 350,000); DENV2-infected cells, cytopathic effect rescue; in the data active means CPE inhibition above about 20%, passing the limit was not always enough; inconclusive means no clear call, values can overlap the other calls; tested in BHK-21 cells;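 further: 0% = median of neutral control wells and 100% = median of positive control wells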
# CFTR F508del cor: F508del CFTR correction, initial screen, CFBE line, single point; activity (quench increase), % at 7.58 µM; actives 0.36% (n = 350,000); CFBE cells, YFP halide quenching; stimulated with forskolin plus potentiator P3; % fluorescence drop versus neutral controls;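 active means mean added fluorescence quench of at least 8% versus neutral control, with both replicates also reaching 8%; inconclusive means only one of the mean or replicate conditions met; inactive means mean below 8% and not both replicates reaching 8%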;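 further: cells transiently co-express mutant CFTR-F508del with the halide-sensitive YFP; corrector assay measuring rescue of mutant channel to the surface after 24 h compound exposure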
# ERAP1 inh: human ERAP1 aminopeptidase inhibitors, primary screen, biochemical, single point, plate reader; Endoplasmic reticulum aminopeptidase 1 (Homo sapiens), Q9NZ08; recombinant ERAP1, Leu-AMC fluorescence, 60 min; inhibition, % at 10.7 µM; actives 0.15% (n = 340,000);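 active means mean replicate inhibition of at least 30%, or all replicates individually reaching that 30% level; inactive means mean below 30% and not every replicate reaching it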;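 further: 0% = neutral control wells and 100% = L-leucinethiol positive control wells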
# E-sel inducer: E-selectin induction in HUVECs, primary screen, imaging, HUVEC, immunofluorescence imaging, single point; actives 0.37% (n = 260,000); P16581; normalized: neutral wells 0, TNF-alpha wells 100; activation, % at 7.58 µM; AID 686992, 2013;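 active means mean E-selectin-positive cell signal at least 10% of the positive control, reached in at least 60% of replicates, without over 20% cell loss; inconclusive means no rule given, readout overlaps actives, possibly toxicity-flagged; inactive means the rest, including those meeting only one limit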
# Target sequence (P16581 whole entry, looked up): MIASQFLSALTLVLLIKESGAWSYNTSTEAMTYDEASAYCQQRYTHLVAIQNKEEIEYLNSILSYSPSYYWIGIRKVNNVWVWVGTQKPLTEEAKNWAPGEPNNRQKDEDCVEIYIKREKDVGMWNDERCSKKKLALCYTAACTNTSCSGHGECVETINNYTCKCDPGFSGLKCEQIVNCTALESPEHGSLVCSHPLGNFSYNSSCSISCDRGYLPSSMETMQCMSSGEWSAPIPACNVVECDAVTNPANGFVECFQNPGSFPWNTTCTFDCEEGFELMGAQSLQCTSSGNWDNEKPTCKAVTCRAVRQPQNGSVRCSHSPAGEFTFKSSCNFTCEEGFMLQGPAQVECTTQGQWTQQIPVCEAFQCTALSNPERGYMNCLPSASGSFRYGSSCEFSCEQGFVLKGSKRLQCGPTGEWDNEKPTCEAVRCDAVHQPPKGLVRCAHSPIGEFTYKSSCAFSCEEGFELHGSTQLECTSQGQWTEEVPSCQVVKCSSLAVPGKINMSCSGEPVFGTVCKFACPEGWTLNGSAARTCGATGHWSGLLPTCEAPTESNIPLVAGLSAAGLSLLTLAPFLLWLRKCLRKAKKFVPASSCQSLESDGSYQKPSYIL
#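 Test system – human umbilical vein endothelial cells (HUVEC), E-selectin induction · Input – 3,000 HUVEC seeded per well · Buffer or medium – EGM-2, gelatin · Compound dosing – single-point compound dose · Detection – immunofluorescence imaging · Measure – percent E-selectin-positive cells · Controls – TNF-alpha high, DMSO low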
# INS-1E GSIS act: GLuc luminescence reporter in INS-1E cells, primary screen for activators of glucose-dependent secretion of insulin. actives 0.61% (n = 370,000). activation, % at 16.6 µM. INS-1E GLuc reporter insulin secretion, 2-3 h. AID 743287, 2014;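 active means lowest replicate activation of at least 40%, so every replicate reaches that level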;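 further: 0% = median of neutral control wells and 100% = median of IBMX positive control wells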
# * hit, by the source's call; ? = inconclusive; · = no result shown; ! = not confirmed by another sample; [ ] = remark or other dose.
SMILES,miR-122 sensor,DENV2 CPE rescue,CFTR F508del cor,ERAP1 inh,E-sel inducer,INS-1E GSIS act
CN1[C@@H]2Cn3c(ccc(/C=C/c4ccccc4)c3=O)[C@H]1[C@@H](C(=O)NC1CCC1)[C@@H]2CO,-2.2[16.7 µM],-2.6,1.4,-0.9,0.7,-13.2
COc1cccc(NC(=O)N[C@@H]2C=C[C@H](CC(=O)NCc3ccccn3)O[C@@H]2CO)c1,·,-2.6,3.8,1.1,-0.2,10.3
COc1ccc2c3c(n(C)c2c1)[C@@H](CO)N(C(=O)C1CCCCC1)CC31CCN(C(=O)c2ccncc2)CC1,·,42.3*,2.9,-1.9,-0.1,-5.4
C[C@H](CO)N1C[C@H](C)[C@@H](CN(C)S(=O)(=O)c2ccccc2)OCCCC[C@H](C)Oc2ccc(NS(C)(=O)=O)cc2C1=O,5.6[16.7 µM],-4.0,2.3,-2.0,0.2,4.5
CCCN(C)C[C@H]1OCCCC[C@@H](C)Oc2ccc(NC(=O)Nc3ccccc3)cc2C(=O)N([C@H](C)CO)C[C@@H]1C,0.2[16.7 µM],-1.7,-1.2,0.5,-0.2,-6.5
CC1CN(c2ccc([N+](=O)[O-])c(NCCOc3ccc(Cl)cc3)c2)CC(C)N1 (stereo not drawn),·,-16.0,-8.0,-1.8,·,-33.7
COc1ccc(S(=O)(=O)N(C)C[C@@H]2Oc3c(NC(=O)CCCCCC(=O)Nc4ccccc4N)cccc3C(=O)N([C@H](C)CO)C[C@@H]2C)cc1,·,35.5*,-0.3,-2.3,-0.7,-4.3
CCCN1C[C@H](C)[C@H](OC)CN(C)C(=O)c2ccc(NC(=O)Nc3cccc(F)c3)cc2OC[C@H]1C,·,24.6*,-0.4,0.6,-0.2,-14.4
O=S(=O)(c1cccc(F)c1)N1CC[C@@H]2[C@@H](CO)Nc3ccc(C#Cc4cccc(F)c4)cc3[C@@H]21,-10.5[16.7 µM],22.8*,3.5,·,-0.5,-2.2
CC(C)(C)c1ccc(-c2cc(-c3ccccc3O)[nH]n2)cc1,11.3,-1.6,-0.2,1.9,·,68.4*
COc1cc(OC)cc(-c2c(-c3cccs3)c3cc(-c4ccn[nH]4)ccc3n2C)c1,24.5,32.6*,1.3,-0.6,0.5,1.3
COc1cccc(N/C=C/c2onc(C)c2[N+](=O)[O-])c1,-3.8,·,·,·,·,52.1*
COc1cccc(CNC(=O)[C@H]2[C@H](CO)[C@H]3Cn4c(ccc(-c5ccncc5)c4=O)[C@H]3N2C)c1,·,137.8*,·,-2.2,-0.4,4.7
CCS(=O)(=O)Nc1ccc2c(c1)C(=O)N(C)C[C@H](OC)[C@H](C)CN(C(C)=O)[C@H](C)CO2,-17.1[16.7 µM],23.7*,0.0,3.2,0.0,3.8
CC(=O)c1c(C)[nH]c(C(=O)Nc2ccc(C)c(S(=O)(=O)Nc3ccc(C)cc3C)c2)c1C,166.0*,-0.7,0.9,1.8,2.0,-5.7
Cc1c(NC(=O)C(C)OC(=O)c2cc(Cl)ccc2O)c(=O)n(-c2ccccc2)n1C (stereo not drawn),-5.6,30.7*,2.3,-0.8,0.4,4.6
C[C@@H]1CN([C@@H](C)CO)C(=O)c2cc(C#CCN(C)C)cnc2O[C@H]1CN(C)Cc1ccc(-c2ccccc2)cc1,-22.8[16.7 µM],-2.6,9.2*!,-0.5,0.2,13.1
Cc1ccccc1S(=O)(=O)N1CCCCN2[C@H](CO)[C@@H](c3ccc(-c4cncnc4)cc3)[C@@H]2C1,-0.2[16.7 µM],8.9,5.5,-1.6,-0.7,13.7
CN1c2ccc(-c3ccc(F)cc3)cc2[C@H]2[C@H](CCN2S(=O)(=O)c2cccc(F)c2)[C@H]1CO,143.8*[16.7 µM],-23.8,16.2*,-2.2,-0.4,-4.9
CCOC(=O)C(=CNc1ccc(Cl)cn1)C(=O)OCC,·,66.6*,-0.2,-2.1,0.7,15.0
COC(=O)C[C@H]1CC[C@@H]2[C@H](COc3ccc(NC(=O)Nc4cccc(C)c4)cc3C(=O)N2C)O1,-11.0[16.7 µM],-1.7,-2.6,-1.9,0.0,-2.2
CC(C)c1nnc2c(N(C)S(=O)(=O)c3ccccc3)nc3ccccc3n12,-4.7,?,1.7,0.4,·,15.4
CO[C@H](CN(C)S(=O)(=O)c1ccc(C)cc1)[C@H](C)CN([C@H](C)CO)S(=O)(=O)c1cccc(Cl)c1,·,2.5,3.1,1.3,0.1,-25.9
CC(O)CSc1nc2c(c(=O)[nH]c(=O)n2C)n1Cc1ccccc1Cl (stereo not drawn),-10.4,-1.5,0.3,2.8,·,21.8
CC(OC(=O)CCCC(=O)Nc1ccc(F)cc1)C(=O)c1ccccc1 (stereo not drawn),-5.2,9.2,9.4*,-5.1,0.6,-7.8
SMILES,miR-122 sensor,DENV2 CPE rescue,CFTR F508del cor,ERAP1 inh,E-sel inducer,INS-1E GSIS act
NC(=O)CC[C@H](NC(=O)[C@H](Cc1ccccc1)n1c(=O)[nH]c2ccccc2c1=O)C(=O)N1CCC[C@H]1C(=O)O,-2.5,66.3*,-0.9,1.2,·,7.7
O=S(=O)(c1ccccc1)N1CC2(C1)[C@H](c1ccccc1)[C@@H](CO)N2CC1CCCC1,·,-12.6,-1.1,3.1,-0.4,17.0
CC(=O)N1c2ccc(S(=O)(=O)NCCc3ccccc3)cc2CC1C (stereo not drawn),153.0*,1.7,0.8,1.2,-0.7,-32.6
COCC(=O)Nc1ccc2c(c1)C(=O)N(C)C[C@H](OC)[C@H](C)CN(C(=O)COC)[C@H](C)CO2,0.6[16.7 µM],23.9*,·,-4.7,0.2,10.8
C[C@H](CO)N1C[C@H](C)[C@H](CN(C)S(=O)(=O)c2ccc(Oc3ccccc3)cc2)OCc2cn(nn2)CCCC1=O,0.1[16.7 µM],22.1*,2.2,-0.9,0.1,11.3
CC(C)(C)NC(=O)NC(=O)COC(=O)Cc1coc2ccc3ccccc3c12,·,5.6,-1.0,-0.5,0.3,·
O=C(C1CCCCC1)N1CC[C@@H]2[C@@H](CO)Nc3ccc(Br)cc3[C@@H]21,-4.0[16.7 µM],15.3,5.6,0.9,0.1,1.6
COC(=O)c1ccc(CN2CC(=O)N3[C@H](CO)[C@H](c4ccc(-c5cccnc5)cc4)[C@H]3C2)cc1,·,-3.4,-3.3,-0.9,0.1,-8.8
Nc1ccc2ccc(O)cc2c1,20.8,-0.4,-2.6,-3.3,0.5,-18.0
C[C@H](CO)N1C[C@H](C)[C@H](CN(C)Cc2ccc(C(=O)O)cc2)Oc2ccc(NC(=O)Nc3ccc(C(F)(F)F)cc3)cc2CC1=O,3.2[16.7 µM],-3.8,-0.6,-2.9,·,-7.9
Cc1noc(C)c1NC(=O)N(C)C[C@H]1OCCCC[C@H](C)Oc2ccc(NC(=O)NC3CCCCC3)cc2C(=O)N([C@H](C)CO)C[C@@H]1C,2.4[16.7 µM],18.1,-3.2,-4.1,·,5.1
Cc1ccccc1OCc1nc2ccccc2c(=O)n1/N=C/c1c[nH]c2ccccc12,-1.5,-12.6,4.0,-0.3,·,-1.0
COc1ccccc1NC(=O)CSc1ccc(-c2ccccn2)nn1,0.3,0.3,8.1*,3.2,-0.4,2.1
